Results of several laboratories.
Protocols differ between the studies behind these lines.
P2RY14: P2Y purinoceptor 14 (P2RY14, Homo sapiens, UniProt Q15391)
IRAK4: Interleukin-1 receptor-associated kinase 4 (IRAK4, Homo sapiens, UniProt Q9NWZ3)
CYP2D6: Cytochrome P450 2D6 (CYP2D6, Homo sapiens, UniProt P10635)

Compound	target	test	system	setting	IC50
Cn1nccc1-c1ccc(-c2cc(C(=O)O)cc3cc(-c4ccc(C(F)(F)F)cc4)ccc23)cc1	P2RY14	ligand displacement in cells, flow cytometry			49.1 nM
CC(C)OC(=O)[C@H](Cc1c[nH]c2ccccc12)NC(=O)c1ccc2nccnc2c1	P2RY14	cAMP, antagonist			9.8 nM
Cn1cc(C2=C(c3cn(CCCSC(=N)N)c4ccccc34)C(=O)NC2=O)c2ccccc21	Homeodomain-interacting protein kinase 1 (HIPK1, Homo sapiens, UniProt Q86Z02)	enzyme activity, inhibitor			2900 nM
O=C(O)c1cc(-c2ccc(-c3c[nH]nn3)cc2)c2ccc(-c3ccc(C(F)(F)F)cc3)cc2c1	P2RY14	ligand displacement in cells, flow cytometry			3.69 nM
CNC(=O)c1ccccc1Nc1nc(Nc2ccc(CO)nc2)ncc1Cl	IRAK4	enzyme activity, inhibitor, radiometric			20.8 nM
CC(C)OC(=O)[C@H](Cc1c[nH]c2ccccc12)NC(=O)c1ccco1	P2RY14	cAMP, antagonist			21.6 nM
O=C(O)c1cc(-c2ccc(-n3cc(CCOP(=O)(O)O)nn3)cc2)c2ccc(-c3ccc(C(F)(F)F)cc3)cc2c1	P2RY14	ligand displacement in cells, flow cytometry			1340 nM
Cc1ccc(OCC(=O)N[C@@H](Cc2c[nH]c3ccccc23)C(=O)OC(C)C)cc1	CYP2D6	enzyme activity, inhibitor	human, liver microsomes	30 min	27400 nM
C#Cc1cnc(Nc2ccc(CO)nc2)nc1Nc1ccccc1S(C)(=O)=NC#N (stereo not shown)	IRAK4	enzyme activity, inhibitor, radiometric			3.99 nM
CN(C)C(=O)c1cc2cnc(Nc3ccc(-c4ccc5c(=O)cc(N6CCOCC6)oc5c4)cc3)nc2n1C1CCCC1	CYP2D6	enzyme activity, inhibitor, fluorescence		pH 8	4230 nM
O=C(COc1ccccc1)N[C@@H](Cc1c[nH]c2ccccc12)C(=O)O	P2RY14	cAMP, antagonist			18.9 nM
Nc1ncnc2c1ncn2[C@@H]1O[C@H](CSCC[C@H](N)C(=O)O)[C@@H](O)[C@H]1O	Histone-lysine N-methyltransferase, H3 lysine-36 specific (NSD1, Homo sapiens, UniProt Q96L73)	enzyme activity, inhibitor			6260 nM
CNS(=O)(=O)c1ccccc1Nc1nc(Nc2ccc(CO)nc2)ncc1Cl	IRAK4	enzyme activity, inhibitor, radiometric			12.6 nM
O=C(NO)c1ccc(Cn2cnc3c(Nc4ccc(Cl)cc4)ncnc32)cc1	Histone deacetylase 3 (HDAC3, Homo sapiens, UniProt O15379)	enzyme activity, inhibitor, fluorescence			15.1 nM
c1c(N2CCCC2)nc(N2CCCC2)nc1N1CCNCC1	Caspase-1 (CASP1, Homo sapiens, UniProt P29466)	enzyme activity, inhibitor		with preincubation	233 nM
c1coc(-c2n[nH]cc2-c2ccnc3ccccc23)c1	TGF-beta receptor type-1 (TGFBR1, Homo sapiens, UniProt P36897)	enzyme activity, inhibitor, radiometric			1100 nM
Cc1cc2c(cc1C)N[C@H](c1ccccc1)[C@@H](O)C(=O)N2	Tyrosine-protein kinase JAK3 (JAK3, Homo sapiens, UniProt P52333)	enzyme activity, inhibitor, ELISA			1150 nM
CNC(=O)c1ccccc1Nc1nc(Nc2ccc(CO)cc2)ncc1C1CC1	IRAK4	enzyme activity, inhibitor, radiometric			3 nM
CC(C)OC(=O)[C@H](Cc1c[nH]c2ccccc12)NC(=O)c1cccs1	P2RY14	cAMP, antagonist			45.8 nM
CNC(=O)c1ccccc1Nc1nc(Nc2ccc(CC(F)F)cc2)ncc1Cl	IRAK4	enzyme activity, inhibitor, radiometric			74.8 nM
COC(=O)/C=C/c1ccc(OCCN(C)c2ccccc2)cc1	Fatty acid CoA ligase Acsl3 (ACSL3, Homo sapiens, UniProt O95573)	enzyme activity, inhibitor			> 50000 nM
CNC(=O)c1ccccc1Nc1nc(Nc2ccc(CO)cc2)ncc1Cl	IRAK4	enzyme activity, inhibitor, radiometric			2.49 nM
O=C(O)c1cc(-c2ccc(-c3ccncc3)cc2)c2ccc(-c3ccc(C(F)(F)F)cc3)cc2c1	P2RY14	ligand displacement in cells, flow cytometry			40.8 nM
CS(=O)(=O)c1ccccc1Nc1nc(Nc2ccnc(CO)c2)ncc1Cl	IRAK4	enzyme activity, inhibitor, radiometric			106 nM
O=C(O)c1cc(-c2ccc(-n3ccnn3)cc2)cc(-n2cc(-c3ccc(C(F)(F)F)cc3)nn2)c1	P2RY14	ligand displacement in cells, flow cytometry			2030 nM
